In paper PMC3771329 (Journal of the American Chemical Society, 2013):

How the values were obtained:
[1] = assay type: physicochemical; details: after incubation with furin, buffer pH 7.5 with TCEP, 37 °C, 3 h
furin = furin (Homo sapiens, UniProt P09958); test: Fluorescence spectrometry of probes incubated with and without furin; assay type: biochemical; details: 2 μM probe, furin (100 pmol·U−1) buffer (100 mM HEPES, 1 mM CaCl2, pH 7.5) with 1 mM TCEP, 3 h, 37 °C; n=3
[2] = test system: MDA-MB-231 (furin-overexpressing) subcutaneous tumors; test: Furin-like activity photoacoustic imaging in mice, MDA-MB-231 tumors; assay type: in vivo; details: 25 nmol by tail vein; imaged every 15 min up to 60 min; n=4
How it was run: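 Female nude (Nu/Nu) mice carried subcutaneous upper-thigh xenografts from 10 million MDA-MB-231 or LoVo cells, grown 3–4 weeks. Mice were under 2% isoflurane in oxygen with a tail-vein catheter. Tumors got an 11-min pre-scan at 740 nm. Test compound (25 nmol, diluted from DMSO stock into 150 μL sterile PBS) was given i.v. PA scans ran every 15 min for 1 h: 120 views, 100 pulses/view, 250 μm voxels, 3D back-projection reconstruction. Signal normalized to t=0; n=4/group, SD; two-sided paired t test.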

Sequence of furin (P09958 108-595 limits assumed): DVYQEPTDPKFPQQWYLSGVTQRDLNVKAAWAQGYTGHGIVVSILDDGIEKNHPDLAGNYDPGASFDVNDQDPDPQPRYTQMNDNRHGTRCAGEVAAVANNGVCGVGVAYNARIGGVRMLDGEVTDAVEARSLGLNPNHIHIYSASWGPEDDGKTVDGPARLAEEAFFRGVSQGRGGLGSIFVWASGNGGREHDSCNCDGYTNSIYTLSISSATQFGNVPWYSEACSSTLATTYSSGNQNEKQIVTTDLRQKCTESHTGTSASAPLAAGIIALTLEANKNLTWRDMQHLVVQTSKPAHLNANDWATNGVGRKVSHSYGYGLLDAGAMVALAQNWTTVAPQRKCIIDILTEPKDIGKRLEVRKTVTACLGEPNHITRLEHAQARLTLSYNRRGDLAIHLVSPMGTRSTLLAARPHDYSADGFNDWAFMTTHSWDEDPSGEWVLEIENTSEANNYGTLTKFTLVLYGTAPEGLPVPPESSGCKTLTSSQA

Row | drop in fluorescence, incubated with furin relative to no furin added (furin) | Substance | precipitation / water solubility of the oligomers formed with furin [1] | PA signal in MDA-MB-231 tumors after probe injection [2]
1 | 6 fold | Ac-RVRRC(SEt)K(Atto740)-CABT [ESOR-PA01] | no precipitate was formed | 
2 | no significant decrease | Ac-RRRVC(SEt)K(Atto740)-CABT [ESOR-PA02] |  | very low levels of PA signal
